From the array DNA melting data of Ke et al. (doi:10.1101/2024.01.08.574731)

Legend:
[1] = folding enthalpy; higher = less favourable; fluorescence melt of hairpins on a sequencing array, two-state fit; settings: sodium 0.088 M
Outline: (§1)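 Melting temperature and folding enthalpy were derived from bootstrapped two-state fits. The fitted temperatures were raised by 9.35 °C to agree with UV melts, and four replicates were combined by inverse variance. The underlying data were Cy3 fluorescence images of library hairpins, with annealed Cy3 and quencher oligos, on a sequenced MiSeq flow cell in 50 mM Na-HEPES pH 8.0, 25 mM NaCl, taken in 2.5 °C steps up to 60 °C, normalised to pre-quench Cy3 and to control constructs.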

[2] = melting temperature; fluorescence melt of hairpins on a sequencing array, two-state fit, raised by 9.35 °C to match UV melts; settings: sodium 0.088 M
Outline: as §1

Row | Sequence | folding enthalpy [1] | Tm [2]
1 | GGCGGAGGAAACCCCACC ((.((.(....).)).)) | -20.2 kcal/mol | 29.6 °C
2 | GACGAGGGAAACCTCGCC (.(((((....))))).) | -14.3 kcal/mol | 52.3 °C
3 | GAACTAGGAAACCAGTTC (((((.(....).))))) | -28.3 kcal/mol | 33.9 °C
4 | GTCTCCGAAAGGATCGAC ((((((....)))..))) | -14.7 kcal/mol | 31.4 °C
5 | GAGTGCGAAAGCAACCTC ((((((....)))..))) | -13.5 kcal/mol | 37.7 °C
6 | GAACTTGGAAACAAGTTC (((((((....))))))) | -39 kcal/mol | 57.4 °C
7 | GTTACAGGAAACTGTGAC ((.((((....)))).)) | -30 kcal/mol | 44.6 °C
8 | GCGGAAGTCCGC ((((....)))) | -20.9 kcal/mol | 56 °C
9 | GGCGTGCCGAAAGGCGCC (((..(((....)))))) | -11.5 kcal/mol | 59.8 °C
10 | GATCCTACTGAGGATC ((((((....)))))) | -39.7 kcal/mol | 50.6 °C
11 | GGGTCCGAAAGGACTCCC ((((((....)))..))) | -11 kcal/mol | 50.6 °C
12 | GGCTCGACGAAAGTCGCC (((..(((....)))))) | -8 kcal/mol | 35.1 °C
13 | GTCTTCCGAAAGGATGAC (((.(((....))).))) | -42.4 kcal/mol | 53.1 °C
14 | GCTACGCGAAAGCAGAGC (((..((....))..))) | -18.7 kcal/mol | 48.4 °C
15 | GATCCCAAGGGGATC ((((((...)))))) | -35.8 kcal/mol | 66.6 °C
16 | GTACAGAAATGTAC (((((....))))) | -20.2 kcal/mol | 40.4 °C
17 | GATCAGAATCCTGATC ((((((....)))))) | -31 kcal/mol | 46.9 °C
18 | GCAACGCGAAAGCGTAGC ((.((((....)))).)) | -17.6 kcal/mol | 61.9 °C
19 | GGGTCTTCGAAAGAACCC (((..(((....)))))) | -29.2 kcal/mol | 40.6 °C
20 | GTTATGCGAAAGCACAAC (((.(((....))).))) | -20.3 kcal/mol | 40.4 °C
21 | GTGGTCCGAAAGGACAC (((.(((....)))))) | -12.8 kcal/mol | 53.2 °C
22 | GATCGACTACTCGATC ((((((....)))))) | -36.5 kcal/mol | 50.7 °C
23 | GCCCCGGGAAACCAGGGC ((((.((....)).)))) | -33 kcal/mol | 55.5 °C

Row | Sequence | folding enthalpy [1] | Tm [2]
24 | GGGTAACGAAAGTTCCCC (((.(((....))).))) | -27.4 kcal/mol | 50.6 °C
25 | GGTTACCGAAAGGTTACC (((.(((....))).))) | -30.3 kcal/mol | 52.6 °C
26 | GTGCAGGGAAACCTGTGC (..((((....))))..) | -21.6 kcal/mol | 44.6 °C
27 | GCGGTTTGCCGC ((((....)))) | -41.2 kcal/mol | 60.6 °C
28 | GGATCAGGAAACCGATCC (((((.(....).))))) | -39 kcal/mol | 46.4 °C
29 | GCGCAGCGAAAGCATCGC (((..((....))..))) | -9.43 kcal/mol | 47.4 °C
30 | GGTTCTGGAAACAGAGCC ((.((((....)))).)) | -30.5 kcal/mol | 50.6 °C
31 | GCGAAGCGAAAGCCTCGC ((((.((....)).)))) | -18.5 kcal/mol | 57.8 °C
32 | GATCCATTTATGGATC ((((((....)))))) | -44.2 kcal/mol | 60.8 °C
33 | GGACTCCGAAAGGATCC (((.(((....)))))) | -24.5 kcal/mol | 46.9 °C
34 | GATTACCCGAAAGGGATC (((..(((....)))))) | -12.1 kcal/mol | 26.3 °C
35 | GAAAAAACGAAAGTTTTC (((..(((....)))))) | -13.4 kcal/mol | 30.9 °C
36 | GATAACGGAAACGTTATC (((((((....))))))) | -47.8 kcal/mol | 56.4 °C
37 | GACTGTGGAAACACAATC ((.((((....)))).)) | -15.5 kcal/mol | 31.6 °C
38 | GAGCGCGAAAGCGACTC ((((((....))).))) | -16.9 kcal/mol | 60.3 °C
39 | GCATTAGGAAACTAACGC ((.((((....)))).)) | -22.6 kcal/mol | 31.7 °C
40 | GGTTGAGGAAACTTGACC (((..((....))..))) | -14.6 kcal/mol | 32.1 °C
41 | GAGTTTGGAAACAAACTC (((((((....))))))) | -43.1 kcal/mol | 58.3 °C
42 | GCGGAGGGAAACCCCCGC ((((.((....)).)))) | -38.9 kcal/mol | 57.6 °C
43 | GCTCTAGGAAACTAGAGC (((((((....))))))) | -44.6 kcal/mol | 60.1 °C
44 | GGGCTCGGAAACAAGCCC (((((.(....).))))) | -28.1 kcal/mol | 51.4 °C
45 | GGCTCAGCGAAAGCTGCC (((..(((....)))))) | -12.3 kcal/mol | 44.2 °C
46 | GCAGTTGGAAACAACTAC (.(((((....))))).) | -17.1 kcal/mol | 37.5 °C

Row | Sequence | folding enthalpy [1] | Tm [2]
47 | GGTGTCGGAAACGACATC (.(((((....))))).) | -26.8 kcal/mol | 54 °C
48 | GCGGTCGGAAACAACCGC (((((.(....).))))) | -34.7 kcal/mol | 55.1 °C
49 | GACCATGGAAACATGGTC (((((((....))))))) | -43.1 kcal/mol | 65.1 °C
50 | GATCACTCTGTGATC ((((((...)))))) | -35.8 kcal/mol | 61.6 °C
51 | GACCGCGAAAGCGTAGTC ((((((....)))..))) | -14.6 kcal/mol | 46.5 °C
52 | GAGCATGGAAACATACTC (((.(((....))).))) | -26.1 kcal/mol | 35.6 °C
53 | GATCTATGATAGATC ((((((...)))))) | -25.2 kcal/mol | 37.3 °C
54 | GATCCGGCTACGGATC ((((((....)))))) | -40.2 kcal/mol | 67.8 °C
55 | GCTGTCGAAAGACCCAGC ((((((....)))..))) | -15.9 kcal/mol | 34.8 °C
56 | GTCTACGAAAGTAGCGAC ((((((....)))..))) | -17.6 kcal/mol | 47 °C
57 | GATCTCATTGAGATC ((((((...)))))) | -34.9 kcal/mol | 54.2 °C
58 | GTAAGCGGAAACGCTTAC (((((((....))))))) | -36.1 kcal/mol | 65.2 °C
59 | GCCTCTGGAAACGGAGGC (((((.(....).))))) | -40.7 kcal/mol | 57.5 °C
60 | GCAAGGCGAAAGCAATGC (((..((....))..))) | -16 kcal/mol | 41.3 °C
61 | GCTGGGGGAAACCTCAGC ((((.((....)).)))) | -44.8 kcal/mol | 54.6 °C
62 | GTCGCCGGAAACGACGAC ((((.((....)).)))) | -43.5 kcal/mol | 57.5 °C
63 | GTGGCACGAAAGTGCAC (((.(((....)))))) | -11 kcal/mol | 52.1 °C
64 | GTTGTCGAAAGACGCAAC ((((((....)))..))) | -9.32 kcal/mol | 31.9 °C
65 | GCCCGCGGAAACGCGAGC ((.((((....)))).)) | -17.3 kcal/mol | 62.2 °C
66 | GTCCTACGAAAGTAGAC (((.(((....)))))) | -18.1 kcal/mol | 39.6 °C
67 | GATCTCGGACGAGATC ((((((....)))))) | -35.1 kcal/mol | 60.3 °C
68 | GTCGATCCGAAAGGAGAC (((..(((....)))))) | -22.7 kcal/mol | 40 °C
69 | GTCACGGCGAAAGCCGAC (((..(((....)))))) | -6.5 kcal/mol | 27.9 °C

Row | Sequence | folding enthalpy [1] | Tm [2]
70 | GGAAACGGAAACGTTTTC (.(((((....))))).) | -28.3 kcal/mol | 46.8 °C
71 | GATCTACACATAGATC ((((((....)))))) | -44.3 kcal/mol | 43.2 °C
72 | GCGCTCCGAAAGGATCGC (((.(((....))).))) | -41 kcal/mol | 59.2 °C
73 | GGAACAGAAATGTTCC ((((((....)))))) | -39 kcal/mol | 54.9 °C
74 | GATCGATGTATCGATC ((((((....)))))) | -40.9 kcal/mol | 58.4 °C
75 | CGCGGATGATTCCGCG ((((((....)))))) | -31.2 kcal/mol | 69.3 °C
76 | GATCGTCAAGACGATC ((((((....)))))) | -37.5 kcal/mol | 58.7 °C
77 | GATCGGAGAGCCGATC ((((((....)))))) | -30.3 kcal/mol | 54.8 °C
78 | GTAACACGAAAGTGTAC (((.(((....)))))) | -14 kcal/mol | 42.8 °C
79 | GATCCCCGCTGGGATC ((((((....)))))) | -32.9 kcal/mol | 61.8 °C
80 | GCACTAGGAAACTGGTGC ((((.((....)).)))) | -34.5 kcal/mol | 52.9 °C
81 | GCAAGGCGAAAGCGTGGC ((.(.((....)).).)) | -20.2 kcal/mol | 46.9 °C
82 | GATCGGAAGCCGATC ((((((...)))))) | -34.7 kcal/mol | 55 °C
83 | GATTTGGGAAACCGAATC ((((.((....)).)))) | -31.1 kcal/mol | 44.5 °C
84 | CGGGCACGGAAACGTCCG (((..(((....)))))) | -19.9 kcal/mol | 38.9 °C
85 | GTGACCGAAAGGTGCAC ((((((....))).))) | -19.9 kcal/mol | 49.4 °C
86 | GGTTTCGAAAGAACTACC ((((((....)))..))) | -10.1 kcal/mol | 29.4 °C
87 | GAGGCGGGAAACCACCTC ((((.((....)).)))) | -36.9 kcal/mol | 49.1 °C
88 | GATCCCCAAGGGGATC ((((((....)))))) | -37.4 kcal/mol | 65 °C
89 | GAAGCCGAAAGGCCATTC ((((((....)))..))) | -8.97 kcal/mol | 28 °C
90 | GATCAGCTTCCTGATC ((((((....)))))) | -44.1 kcal/mol | 49.6 °C
91 | GATCACCGGAGTGATC ((((((....)))))) | -41.2 kcal/mol | 57.7 °C
92 | GCGTCTTTACGC ((((....)))) | -27.9 kcal/mol | 53.2 °C
